Laboratory results taken from ChEMBL document CHEMBL4616650, “Spongian Diterpenoids Derived from the Antarctic Sponge Dendrilla antarctica Are Potent Inhibitors of the Leishmania Parasite” (J Nat Prod, 2020).

Assays:
[1] = tested on: Leishmania donovani; experiment: Antileishmanial activity against Leishmania donovani MHOM/SD/75/1246/130 amastigotes infected in mouse J774A.1 cells incubated for 72 hrs by DRAQ5 fluorescent probe based assay; format: functional, organism-based; conditions: MHOM/SD/75/1246/130, J774.A1, 72 h
Outline: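 Axenic amastigotes grown at 37 °C in RPMI 1640 pH 5.5 with HEPES, MES, hemin, xanthine, Tween-80, tryptone-peptone, 20% heat-inactivated FBS. 2000 J774A.1 macrophages per well infected at 10:1 parasites:cells, 24 h, 37 °C, 5% CO2; extracellular parasites washed off. Compounds from 10 μg/mL top, 1:2 serial dilutions, 72 h. Fixed 2% paraformaldehyde, DraQ5 5 μM nuclear stain; high-content imaging counts amastigotes per 500 macrophages; IC50 derived.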

[2] = tested on: J774.A1; experiment: Cytotoxicity against mouse J774A.1 cells incubated for 72 hrs by CellTiter 96 AQueous One solution cell proliferation assay; format: cell-based; conditions: J774.A1, 72 h
Outline: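 J774A.1 macrophages in RPMI 1640 with 10% heat-inactivated FBS, pH 7.2. Seeded at 50 000 cells per well with six 2-fold dilutions, final 50 to 1.6 μg/mL, 72 h at 37 °C, 5% CO2. MTS reagent added for a further 4 h; absorbance read at 490 nm.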

[3] = Selectivity index, ratio of cytotoxicity against mouse J774A.1 cells to antileishmanial activity against Leishmania donovani MHOM/SD/75/1246/130 amastigotes infected in mouse J774A.1 cells; format: toxicity, cell-based; conditions: read-out: Ratio IC50

Structure (SMILES)	IC50 [1]	IC50 [2]	selectivity ratio [3]
CC(=O)O[C@@H]1O[C@H]2OC(=O)[C@H](C)C3=C([C@@]4(C)CCCC(C)(C)C4)CC[C@@H]1[C@H]32	3.5 µM	> 133 µM	> 38
C[C@H]1C(=O)O[C@@H](O)c2c(C=O)ccc([C@@]3(C)CCCC(C)(C)C3)c21	1.9 µM	> 150 µM	> 100
CO[C@H]1O[C@@H](OC)c2c1ccc([C@@]1(C)CCCC(C)(C)C1)c2[C@@H](C)C(=O)O [MEMBRANOLIDE D]	6.6 µM	95 µM	
CO[C@@H]1O[C@@H](OC)c2c1ccc([C@@]1(C)CCCC(C)(C)C1)c2[C@@H](C)C(=O)O [MEMBRANOLIDE C]	0.8 µM	> 133 µM	> 166
COC(=O)[C@H](C)c1c([C@@]2(C)CCCC(C)(C)C2)ccc2c1C(=O)OC2	9.7 µM	76.8 µM	
CO[C@H]1O[C@@H](OC(C)=O)c2ccc([C@@]3(C)CCCC(C)(C)C3)c([C@@H](C)C(=O)O)c21	12 µM	62.9 µM	
CO[C@@H]1O[C@H](OC)c2c1ccc([C@@]1(C)CCCC(C)(C)C1)c2[C@@H](C)C(=O)O	6.5 µM	> 133 µM	
CO[C@H]1OC(=O)c2ccc([C@@]3(C)CCCC(C)(C)C3)c([C@@H](C)C(=O)O)c21	26.7 µM	42.4 µM	
CC(=O)O[C@@H]1O[C@H]2OC(=O)[C@H](C)C3C([C@@]4(C)CCCC(C)(C)C4)=CC=C1C32 (stereo partly specified)	3.1 µM	12.3 µM	4
CCCCCCCCCCCCCCCCOP(=O)([O-])OCC[N+](C)(C)C [MILTEFOSINE]	2.9 µM	> 120 µM	
CO[C@H]1OC(=O)[C@H](C)c2c([C@@]3(C)CCCC(C)(C)C3)ccc(C=O)c21	> 29 µM	54.6 µM	
CC(=O)O[C@@H]1O[C@H]2OCC3=C(C)[C@@H]([C@@]4(C)CCCC(C)(C)C4)CC[C@@H]1[C@H]32	11.2 µM	73.4 µM	
CO[C@H]1O[C@H](OC)c2c1ccc([C@@]1(C)CCCC(C)(C)C1)c2[C@@H](C)C(=O)O	1.4 µM	> 133 µM	> 95
